Results published in ChEMBL document CHEMBL4325864, “Discovery of new potent protein arginine methyltransferase 5 (PRMT5) inhibitors by assembly of key pharmacophores from known inhibitors” (Bioorg Med Chem Lett, 2018).
pIC50: −log10 of the molar value.

Columns and labels:
PRMT5/MEP50 complex = PRMT5/MEP50 complex (Homo sapiens, UniProt O14744); assay: Inhibition of recombinant human N-terminal FLAG-tagged PRMT5 (2 to end residues) /human N-terminal His-tagged MEP50 (2 to end residues) expressed in HEK293F cells pretreated for 15 mins followed by substrate and [3H]-SAM addition measured after 60 mins by scintillation proximity assay; assay type: cell-based
In short: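 PRMT5 enzymatic inhibition measured by radiometric scintillation proximity assay; IC50 determined.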

[1] = biological target: T1, Protein arginine N-methyltransferase 5 (Homo sapiens, UniProt O14744); assay: Inhibition of PRMT5 (unknown origin)
[2] = biological target: T1, Protein arginine N-methyltransferase 5; assay: Inhibition of full-length N-terminal FLAG-tagged PRMT5 (unknown origin) (1 to 637 residues) expressed in baculovirus infected Sf9 insect cells using histone H4 as peptide after 5 hrs in presence of [H3]AdoMet by scintillation proximity assay

Chain of PRMT5/MEP50 complex (O14744 whole entry): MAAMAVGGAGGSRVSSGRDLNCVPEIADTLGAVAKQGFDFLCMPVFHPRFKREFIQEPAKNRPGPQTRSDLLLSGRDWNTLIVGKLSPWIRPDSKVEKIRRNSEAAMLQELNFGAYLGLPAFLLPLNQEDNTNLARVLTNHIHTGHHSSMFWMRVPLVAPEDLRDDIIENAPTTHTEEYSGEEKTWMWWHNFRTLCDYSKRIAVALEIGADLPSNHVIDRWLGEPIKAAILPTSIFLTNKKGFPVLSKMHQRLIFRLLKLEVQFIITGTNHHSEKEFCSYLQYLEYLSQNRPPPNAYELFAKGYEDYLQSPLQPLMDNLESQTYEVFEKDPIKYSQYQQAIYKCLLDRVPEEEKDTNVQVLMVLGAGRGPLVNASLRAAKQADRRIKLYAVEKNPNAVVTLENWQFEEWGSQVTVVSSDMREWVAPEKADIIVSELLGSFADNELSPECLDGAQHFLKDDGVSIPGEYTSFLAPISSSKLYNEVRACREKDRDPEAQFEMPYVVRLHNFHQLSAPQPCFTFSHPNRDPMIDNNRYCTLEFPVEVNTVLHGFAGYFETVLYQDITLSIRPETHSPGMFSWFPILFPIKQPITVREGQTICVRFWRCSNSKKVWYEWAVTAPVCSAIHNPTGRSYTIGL
Chain of PRMT5/MEP50 complex (Q9BQA1 whole entry, further chain): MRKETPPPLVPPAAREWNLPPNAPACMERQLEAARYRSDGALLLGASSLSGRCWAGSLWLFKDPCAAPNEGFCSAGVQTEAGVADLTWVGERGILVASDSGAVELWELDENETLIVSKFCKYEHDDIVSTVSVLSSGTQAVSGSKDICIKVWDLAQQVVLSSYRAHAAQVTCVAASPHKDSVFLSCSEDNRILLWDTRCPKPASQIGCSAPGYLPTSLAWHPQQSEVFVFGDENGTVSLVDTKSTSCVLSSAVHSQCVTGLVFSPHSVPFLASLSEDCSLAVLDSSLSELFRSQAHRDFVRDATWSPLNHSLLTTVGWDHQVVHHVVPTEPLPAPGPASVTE
T1 sequence (O14744 whole entry, the tested form may be a part): as the sequence (O14744 whole entry) above

Row | SMILES | pIC50 (PRMT5/MEP50 complex) | also measured
1 | O=C(CCN1CCc2ccccc2C1)Nc1cccc(OC(F)(F)F)c1 | 4.20 | 
2 | Cc1cc([N+](=O)[O-])ccc1NC(=O)CCN1CCc2ccccc2C1 | < 4.00 | 
3 | COC(=O)c1ccccc1NC(=O)CCCN1CCc2ccccc2C1 | 4.06 | 
4 | O=C(NC[C@H]1C[C@@H]2CC[N@@]1C[C@@H]2CN1CCC(Cc2ccccc2)CC1)c1ccc2c(c1)OCO2 |  | pIC50 [1]: 5.82
5 | O=C(CCN1CCc2ccccc2C1)Nc1ccc(Oc2ccccc2)cc1 | < 4.00 | 
6 | Cc1ccc(NC(=O)CCN2CCc3ccccc3C2)cc1 | < 4.00 | 
7 | COC(=O)c1ccccc1NC(=O)CN1CCc2ccccc2C1 | 4.22 | 
8 | Nc1ncnc2c1ncn2[C@@H]1O/C(=C\[C@@H](N)CC[C@H](N)C(=O)O)[C@@H](O)[C@H]1O |  | pIC50 [2]: 7.46
9 | CCOC(=O)c1ccc(NC(=O)CCN2CCc3ccccc3C2)cc1 | < 4.00 | 
10 | N#Cc1ccccc1NC(=O)CCN1CCc2ccccc2C1 | 4.59 | 
11 | O=C(CCN1CCc2ccccc2C1)Nc1cccc(Br)c1 | 4.74 | 
12 | O=C(CCN1CCc2ccccc2C1)NNC(=O)c1ccccc1 | 4.14 | 
13 | COC(=O)c1ccccc1NC(=O)CCN1CCc2ccccc2C1 | 4.50 | 
14 | CC(=O)c1cccc(NC(=O)CCN2CCc3ccccc3C2)c1 | 4.28 | 
